# Reference: ChEMBL document CHEMBL1275442, “Pharmacokinetics and tissue distribution of anidulafungin in rats” (Antimicrob Agents Chemother, 2008)
# What was measured:
# Kidney [1] = experiment: AUC (0 to infinity) in F344 rat kidney at 5 mg/kg, iv administered as single bolus dose; format: ADME, organism-based; set-up: time infinity, dose 5 mg/kg, route intravenous; settings: in vivo
# Procedure, shortened: (§1)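 Male F344 rats, 10–11 weeks, 223.6–243.8 g, given one IV dose of [¹⁴C]anidulafungin, 5 mg/kg, over about 5 min. Tissues and blood sampled at 0.083–72 h (n = 3 rats per time). Parent drug measured by HPLC; LLOQ/ULOQ were 20/5,120 ng/ml for plasma and 220/56,320 ng/g for tissue. Noncompartmental parameters taken from the composite mean profile.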
# [2] = Drug level in Long Evans rat eye assessed as radioactivity per gram of tissue at 5 mg/kg, iv administered as single bolus dose measured 72 hrs postdose by autoradiography; format: ADME, organism-based; set-up: dose 5 mg/kg, route intravenous; settings: in vivo
# Procedure, shortened: (§2)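 Male pigmented Long Evans (HsdBlu:LE) rats, 7.5 weeks old, 202 to 217 g, single iv [¹⁴C]anidulafungin; one rat per sampling time. Euthanized by isoflurane and cardiac-puncture exsanguination. Sagittal whole-body sections quantified by phosphorimaging autoradiography, single samples corrected for section thickness across multiple sections per tissue. Concentrations (μg eq/g drug-derived radioactivity) interpolated from least-squares standard curves per scan.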
# Spleen [3] = experiment: AUC (0 to 24 hrs) in F344 rat spleen assessed as total compound-derived radioactivity per gram of tissue at 5 mg/kg, iv administered as single bolus dose […]; format: ADME, organism-based; set-up: time < 24 hr, dose 5 mg/kg, route intravenous; settings: in vivo
# Procedure, shortened: (§3)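 Same F344 study: single 5 mg/kg IV [¹⁴C]anidulafungin given over about 5 min. Total drug-derived radioactivity (parent plus metabolites) counted by liquid scintillation, in […]. Noncompartmental analysis of the composite mean profile.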
# Blood [4] = experiment: Drug level in Long Evans rat blood assessed as radioactivity per gram of tissue at 5 mg/kg, iv administered as single bolus dose measured 72 hrs postdose by autoradiography; format: ADME, organism-based; set-up: dose 5 mg/kg, route intravenous; settings: in vivo; procedure, shortened: as §2
# [5] = Cmax in F344 rat muscle at 5 mg/kg, iv administered as single bolus dose after 30 min by HPLC method; format: ADME, organism-based, Muscle tissue; set-up: dose 5 mg/kg, route intravenous; procedure, shortened: as §1
# Kidney [6] = experiment: Drug level in Long Evans rat kidney assessed as high disposition of radioactivity per gram of tissue at 5 mg/kg, iv administered as single bolus dose measured 72 hrs postdose by autoradiography; format: ADME, organism-based; set-up: dose 5 mg/kg, route intravenous; settings: in vivo; procedure, shortened: as §2
# [7] = Tmax in F344 rat muscle at 5 mg/kg, iv administered as single bolus dose by HPLC method; format: ADME, organism-based, Muscle tissue; set-up: dose 5 mg/kg, route intravenous
# Procedure, shortened: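 F344 males, 10 to 11 weeks old and 223.6 to 243.8 g, got a single 5 mg/kg iv dose of [14C]anidulafungin over about 5 min. Plasma and tissues were collected predose and at 0.083 to 72 h, n = 3 per time point. Parent drug was quantified by HPLC-UV, with LLOQ/ULOQ of 20/5,120 ng/ml in plasma and 220/56,320 ng/g in tissue. Noncompartmental parameters came from a composite mean concentration-time profile.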
# Kidney [8] = experiment: AUC (0 to 24 hrs) in F344 rat kidney assessed as total compound-derived radioactivity per gram of tissue at 5 mg/kg, iv administered as single bolus dose […]; format: ADME, organism-based; set-up: time < 24 hr, dose 5 mg/kg, route intravenous; settings: in vivo; procedure, shortened: as §3
# Lung [9] = experiment: Drug level in Long Evans rat lung assessed as radioactivity per gram of tissue at 5 mg/kg, iv administered as single bolus dose measured 72 hrs postdose by autoradiography; format: ADME, organism-based; set-up: dose 5 mg/kg, route intravenous; settings: in vivo; procedure, shortened: as §2
# Zone of skin = experiment: AUC (0 to 24 hrs) in F344 rat skin at 5 mg/kg, iv administered as single bolus dose; format: ADME, organism-based; set-up: time < 24 hr, dose 5 mg/kg, route intravenous; settings: in vivo; procedure, shortened: as §1
# Kidney [10] = experiment: Drug level in Long Evans rat kidney assessed as high disposition of radioactivity per gram of tissue at 5 mg/kg, iv administered as single bolus dose measured 168 hrs postdose by autoradiography; format: ADME, organism-based; set-up: dose 5 mg/kg, route intravenous; settings: in vivo; procedure, shortened: as §2
# Lung [11] = experiment: AUC (0 to infinity) in F344 rat lung assessed as total compound-derived radioactivity per gram of tissue at 5 mg/kg, iv administered as single bolus dose […]; format: ADME, organism-based; set-up: dose 5 mg/kg, route intravenous, time infinity; settings: in vivo; procedure, shortened: as §3
# Blood [12] = experiment: Drug level in Long Evans rat blood assessed as radioactivity per gram of tissue at 5 mg/kg, iv administered as single bolus dose measured 0.5 hrs postdose by autoradiography; format: ADME, organism-based; set-up: dose 5 mg/kg, route intravenous; settings: in vivo
# Procedure, shortened: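 Male pigmented Long Evans rats, 7.5 weeks, 202–217 g, given one IV dose of [¹⁴C]anidulafungin, 5 mg/kg. Euthanised under isoflurane with cardiac exsanguination, one rat per time. Sagittal whole-body sections quantified by phosphorimaging, corrected for section thickness. Concentrations in μg eq/g interpolated from least-squares standard curves.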
# Spleen [13] = experiment: Drug level in Long Evans rat spleen assessed as radioactivity per gram of tissue at 5 mg/kg, iv administered as single bolus dose measured 168 hrs postdose by autoradiography; format: ADME, organism-based; set-up: dose 5 mg/kg, route intravenous; settings: in vivo
# Procedure, shortened: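 Male pigmented Long Evans (HsdBlu:LE) rats, 7.5 weeks old and 202 to 217 g, got a single iv dose of [14C]anidulafungin at 5 mg/kg. One rat per time point (0.5, 6, 12, 24, 72, 168 h) was euthanised by isoflurane and cardiac-puncture exsanguination. Sagittal whole-body sections were quantified by phosphorimaging. Samples were thickness-corrected, and concentrations (μg eq/g) were interpolated from least-squares standard curves.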
# Kidney [14] = experiment: Tmax in F344 rat kidney assessed as total compound-derived radioactivity at 5 mg/kg, iv administered as single bolus dose […]; format: ADME, organism-based; set-up: dose 5 mg/kg, route intravenous; settings: in vivo
# Procedure, shortened: (§4)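 Male F344 rats, 10 to 11 weeks old and 223.6 to 243.8 g, got one iv dose of [14C]anidulafungin at 5 mg/kg over about 5 min. Blood, CSF, kidney, liver, lung, quadriceps, spleen and skin were sampled predose and at 0.083 to 72 h, 3 rats per time. Total radioactivity (parent plus metabolites) was measured by liquid scintillation counting. Parameters were noncompartmental, from a composite mean profile.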
# Lung [15] = experiment: Drug level in Long Evans rat lung assessed as radioactivity per gram of tissue at 5 mg/kg, iv administered as single bolus dose measured 24 hrs postdose by autoradiography; format: ADME, organism-based; set-up: dose 5 mg/kg, route intravenous; settings: in vivo; procedure, shortened: as §2
# Spleen [16] = experiment: Cmax in F344 rat spleen assessed as total compound-derived radioactivity per gram of tissue at 5 mg/kg, iv administered as single bolus dose after 30 mins […]; format: ADME, organism-based; set-up: dose 5 mg/kg, route intravenous; settings: in vivo, 0.5 h; procedure, shortened: as §3
# Lung [17] = experiment: Half life in F344 rat lung assessed as total compound-derived radioactivity at 5 mg/kg, iv administered as single bolus dose […]; format: ADME, organism-based; set-up: dose 5 mg/kg, route intravenous; settings: in vivo; procedure, shortened: as §4
# Kidney [18] = experiment: Drug level in Long Evans rat kidney assessed as high disposition of radioactivity per gram of tissue at 5 mg/kg, iv administered as single bolus dose measured 6 hrs postdose by autoradiography; format: ADME, organism-based; set-up: dose 5 mg/kg, route intravenous; settings: in vivo; procedure, shortened: as §2
# Cerebrospinal fluid = experiment: Drug level in Long Evans rat cerebrospinal fluid assessed as radioactivity per gram of tissue at 5 mg/kg, iv administered as single bolus dose measured 6 hrs postdose by autoradiography; format: ADME, organism-based; set-up: dose 5 mg/kg, route intravenous; settings: in vivo; procedure, shortened: as §2
# Liver [19] = experiment: Drug level in Long Evans rat liver assessed as low disposition of radioactivity per gram of tissue at 5 mg/kg, iv administered as single bolus dose measured 24 hrs postdose by autoradiography; format: ADME, organism-based; set-up: dose 5 mg/kg, route intravenous; settings: in vivo; procedure, shortened: as §2
# Liver [20] = experiment: Drug level in Long Evans rat liver assessed as low disposition of radioactivity per gram of tissue at 5 mg/kg, iv administered as single bolus dose measured 168 hrs postdose by autoradiography; format: ADME, organism-based; set-up: dose 5 mg/kg, route intravenous; settings: in vivo; procedure, shortened: as §2
# Spleen [21] = experiment: AUC (0 to 24 hrs) in F344 rat spleen at 5 mg/kg, iv administered as single bolus dose; format: ADME, organism-based; set-up: time < 24 hr, dose 5 mg/kg, route intravenous; settings: in vivo; procedure, shortened: as §1
# Liver [22] = experiment: Drug level in Long Evans rat liver assessed as high disposition of radioactivity per gram of tissue at 5 mg/kg, iv administered as single bolus dose measured 168 hrs postdose by autoradiography; format: ADME, organism-based; set-up: dose 5 mg/kg, route intravenous; settings: in vivo; procedure, shortened: as §2
# Lung [23] = experiment: Drug level in Long Evans rat lung assessed as radioactivity per gram of tissue at 5 mg/kg, iv administered as single bolus dose measured 0.5 hrs postdose by autoradiography; format: ADME, organism-based; set-up: dose 5 mg/kg, route intravenous; settings: in vivo; procedure, shortened: as §2
structure (smiles),measurement,setting,value
CCCCCOc1ccc(-c2ccc(-c3ccc([14C](=O)N[C@H]4C[C@@H](O)[C@@H](O)NC(=O)[C@@H]5[C@@H](O)[C@@H](C)CN5C(=O)[C@H]([C@@H](C)O)NC(=O)[C@H]([C@H](O)[C@@H](O)c5ccc(O)cc5)NC(=O)[C@@H]5C[C@@H](O)CN5C(=O)[C@H]([C@@H](C)O)NC4=O)cc3)cc2)cc1 [14C-ANIDULAFUNGIN],AUC,Kidney [1],658.93 µg·h/g
same,Drug uptake,[2],0.72 ugequiv
same,AUC,Spleen [3],822.61 ugequiv.hr/g
same,Drug uptake,Blood [4],0.85 ugequiv
same,Cmax,[5],3840 ng/g
same,Drug uptake,Kidney [6],7.32 ugequiv
same,Tmax,[7],30 min
same,AUC,Kidney [8],920.18 ugequiv.hr/g
same,Drug uptake,Lung [9],4.24 ugequiv
same,AUC,Zone of skin,102.72 µg·h/g
same,Drug uptake,Kidney [10],2.57 ugequiv
same,AUC,Lung [11],1341.95 ugequiv.hr/g
same,Drug uptake,Blood [12],6.85 ugequiv
same,Drug uptake,Spleen [13],1.53 ugequiv
same,Tmax,Kidney [14],30 min
same,Drug uptake,Lung [15],8.05 ugequiv
same,Cmax,Spleen [16],30.92 ugequiv/g
same,t1/2,Lung [17],42.2 h
same,Drug uptake,Kidney [18],20.66 ugequiv
same,Drug uptake,Cerebrospinal fluid,5.54 ugequiv
same,Drug uptake,Liver [19],14.7 ugequiv
same,Drug uptake,Liver [20],1.83 ugequiv
same,AUC,Spleen [21],490.36 µg·h/g
same,Drug uptake,Liver [22],4.27 ugequiv
same,Drug uptake,Lung [23],22.31 ugequiv
